According to ChEMBL document CHEMBL1129059, “Antitumor properties of some 2-[(dimethylamino)methyl]phenylgold(III) complexes” (J Med Chem, 1996):

Legend:
Assay type in all cases: functional, organism-based
Mus musculus [1] = assay: Compound was evaluated for antitumor activity (T/C) in PNX/109/TC carcinoma Xenograft, at a dosage 5 mg/kg on day 28; set-up: dose 5 mg/kg
Procedure, shortened: (§1)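 PNX/109/TC (CH1) ovarian tumor fragments implanted subcutaneously in the flanks of nude mice. Once tumors were palpable, mice were randomized into 6 per treated group and 10 controls. Dosing was ip in arachis oil on days 0, 7, 14 and 21, at the MTD and two 2-fold dilutions, with tumor dimensions taken on days 0, 7, 14, 21 and 28. T/C is treated RTV over control RTV, with RTV relative to start volume.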

Mus musculus [2] = assay: Compound was evaluated for antitumor activity (T/C) in HT1376 carcinoma Xenograft, at a dosage 12.5 mg/kg on day 14; set-up: dose 12.5 mg/kg
Procedure, shortened: (§2)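 Subcutaneous HT1376 xenografts in nude mice, 6 per treated group and 10 controls. Intraperitoneal dosing as suspensions in 0.5% carboxymethylcellulose/0.9% saline on days 0, 7, 14, 21; tumors measured weekly to day 28. T/C = RTV of treated group / RTV of untreated control group; significance by t-test at the 5% level.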

Mus musculus [3] = assay: Compound was evaluated for antitumor activity (RTV) in PNX/109/TC carcinoma Xenograft, at a dosage 10 mg/kg on day 7; set-up: dose 10 mg/kg
Procedure, shortened: (§3)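 PXN/109/TC (CH1) ovarian tumor fragments implanted subcutaneously in nude mice flanks; established palpable tumors, groups of 6 (controls 10). Dosed intraperitoneally as suspension in arachis oil on days 0, 7, 14, 21. Tumors measured days 0, 7, 14, 21, 28. RTV = 100(mean tumor volume at assessment)/(mean start volume).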

Mus musculus [4] = assay: Compound was evaluated for antitumor activity (T/C) in HT1376 carcinoma Xenograft, at a dosage 6.25 mg/kg on day 14; set-up: dose 6.25 mg/kg
Procedure, shortened: (§4)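 Nude mice carrying subcutaneous flank HT1376 fragments; treatment began once tumors were established and palpable, randomized into groups of 6 treated and 10 control mice. Dosing was ip as a suspension in 0.5% carboxymethylcellulose in 0.9% saline on days 0, 7, 14 and 21, at the MTD and two 2-fold dilutions. Tumors were measured on days 0-28. RTV = 100(mean volume at assessment)/(mean start volume); T/C = treated RTV/control RTV.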

Mus musculus [5] = assay: Compound was evaluated for antitumor activity (T/C) in HT1376 carcinoma Xenograft, at a dosage 12.5 mg/kg on day 21; set-up: dose 12.5 mg/kg; procedure, shortened: as §2
Mus musculus [6] = assay: Compound was evaluated for antitumor activity (T/C) in PNX/109/TC carcinoma Xenograft, at a dosage 20 mg/kg on day 14; set-up: dose 20 mg/kg; procedure, shortened: as §1
Mus musculus [7] = assay: Compound was evaluated for antitumor activity (T/C) in HT1376 carcinoma Xenograft, at a dosage 25 mg/kg on day 7; set-up: dose 25 mg/kg; procedure, shortened: as §4
Mus musculus [8] = assay: Compound was evaluated for antitumor activity (T/C) in PNX/109/TC carcinoma Xenograft, at a dosage 5 mg/kg on day 21; set-up: dose 5 mg/kg; procedure, shortened: as §1
Mus musculus [9] = assay: Compound was evaluated for antitumor activity (T/C) in PNX/109/TC carcinoma Xenograft, at a dosage 5 mg/kg on day 14; set-up: dose 5 mg/kg; procedure, shortened: as §1
Mus musculus [10] = assay: Compound was evaluated for antitumor activity (T/C) in PNX/109/TC carcinoma Xenograft, at a dosage 10 mg/kg on day 28; set-up: dose 10 mg/kg; procedure, shortened: as §1
Mus musculus [11] = assay: Compound was evaluated for antitumor activity (T/C) in PNX/109/TC carcinoma Xenograft, at a dosage 20 mg/kg on day 28; set-up: dose 20 mg/kg; procedure, shortened: as §1
Mus musculus [12] = assay: Compound was evaluated for antitumor activity (RTV) in PNX/109/TC carcinoma Xenograft, at a dosage 20 mg/kg on day 28; set-up: dose 20 mg/kg; procedure, shortened: as §3
Mus musculus [13] = assay: Compound was evaluated for antitumor activity (RTV) in PNX/109/TC carcinoma Xenograft, at a dosage 5 mg/kg on day 21; set-up: dose 5 mg/kg; procedure, shortened: as §3
Mus musculus [14] = assay: Compound was evaluated for antitumor activity (RTV) in PNX/109/TC carcinoma Xenograft, at a dosage 10 mg/kg on day 14; set-up: dose 10 mg/kg; procedure, shortened: as §3
Mus musculus [15] = assay: Compound was evaluated for antitumor activity (RTV) in HT1376 carcinoma Xenograft, at a dosage 25 mg/kg on day 21; set-up: dose 25 mg/kg
Procedure, shortened: (§5)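 HT1376 tumor fragments implanted subcutaneously in nude mice flanks; mice with established palpable tumors randomized into groups of 6 (controls 10). Compounds given intraperitoneally as suspensions in 0.5% carboxymethylcellulose in 0.9% saline, on days 0, 7, 14 and 21. Tumor dimensions on days 0, 7, 14, 21, 28. RTV = 100(mean tumor volume at assessment)/(mean start volume).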

Mus musculus [16] = assay: Compound was evaluated for antitumor activity (RTV) in HT1376 carcinoma Xenograft, at a dosage 12.5 mg/kg on day 28; set-up: dose 12.5 mg/kg; procedure, shortened: as §5

## Acetato[2-(dimethylamino)methyl]phenyl-C,N]gold-(III)
Mus musculus [1]
  T/C: 1.08
Mus musculus [2]
  T/C: 0.98
Mus musculus [3]
  RTV: 173
Mus musculus [4]
  T/C: 1.43
Mus musculus [5]
  T/C: 0.77
Mus musculus [6]
  T/C: 0.57
Mus musculus [7]
  T/C: 0.93
Mus musculus [8]
  T/C: 0.84
Mus musculus [9]
  T/C: 0.8
Mus musculus [10]
  T/C: 1.34
Mus musculus [11]
  T/C: 0.77
Mus musculus [12]
  RTV: 481
Mus musculus [13]
  RTV: 423
Mus musculus [14]
  RTV: 316
Mus musculus [15]
  RTV: 671
Mus musculus [16]
  RTV: 1080
